One may read the inhibition as how much of the control response was suppressed. A word on the Km: it is the concentration of substrate that gives half-maximal velocity.

Activity calls are given as the source filed them. No cut-off for these calls is given here.

The values below come from ChEMBL document CHEMBL1122791, “Inhibition of arabinose 5-phosphate isomerase. An approach to the inhibition of bacterial lipopolysaccharide biosynthesis” (J Med Chem, 1984).

Data set [1] relates to arabinose 5-phosphate isomerase (Escherichia coli). Kind of data set: Inhibitory activity against Arabinose-5-phosphate isomerase at a concentration of 6 mM; Not active.
Data set [2] addresses arabinose 5-phosphate isomerase (Escherichia coli) (UniProt P45395). Nature of the data set: Inhibitory activity against Arabinose-5-phosphate isomerase at a concentration of 2.4 mM; Not active.
In data set [3] the test system is arabinose 5-phosphate isomerase (Escherichia coli). Nature of the data set: Inhibitory activity against Arabinose-5-phosphate isomerase at a concentration of 5 mM; Not active.
The target of data set [4] is T1, Arabinose 5-phosphate isomerase KdsD (Salmonella typhimurium (strain LT2 / SGSC1412 / ATCC 700720), UniProt Q8ZLS1).
T1 sequence (Q8ZLS1 whole entry): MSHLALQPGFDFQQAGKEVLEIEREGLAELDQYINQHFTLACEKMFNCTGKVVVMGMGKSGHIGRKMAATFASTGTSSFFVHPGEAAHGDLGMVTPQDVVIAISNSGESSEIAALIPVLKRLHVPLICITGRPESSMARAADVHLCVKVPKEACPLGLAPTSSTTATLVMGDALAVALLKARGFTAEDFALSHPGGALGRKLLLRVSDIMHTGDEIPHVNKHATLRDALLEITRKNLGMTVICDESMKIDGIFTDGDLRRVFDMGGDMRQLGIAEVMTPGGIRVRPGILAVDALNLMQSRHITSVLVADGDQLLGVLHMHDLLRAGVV
Nature of the data set: Inhibitory activity against Arabinose-5-phosphate isomerase; Interfered. The essentials:
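Isomerase from E. coli B cells, purified 50-fold. Inhibitor and enzyme were preincubated 2 min at 37 °C in 0.1 M histidine buffer, pH 7.5. The reaction was started with 10 mM (stock) D-arabinose 5-phosphate or D-ribulose 5-phosphate. It was stopped at 0, 3, 6, 9 and 12 min with cysteine HCl, then H2SO4. Ketose was read at 540 nm by carbazole colour (30 min, 37 °C).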

Data set [5] deals with arabinose 5-phosphate isomerase (Escherichia coli). Kind of data set: Inhibitory activity against Arabinose-5-phosphate isomerase; Not active.
Data set [6] has the same test system. Nature of the data set: Inhibitory activity against Arabinose-5-phosphate isomerase at a concentration of 6 mM.
Data set [7] addresses arabinose 5-phosphate isomerase (Escherichia coli) (UniProt P45395). Kind of data set: Inhibitory activity against Arabinose-5-phosphate isomerase at a concentration of 12 mM; Not active.
For data set [8], the system named is arabinose 5-phosphate isomerase (Escherichia coli). Nature of the data set: Inhibitory activity against Arabinose-5-phosphate isomerase at a concentration of 2 mM; Not active.
For data set [9] the test system is unchanged. Kind of data set: Inhibitory activity against Arabinose-5-phosphate isomerase at a concentration of 1.5 mM; Not active.
For data set [10] the test system is unchanged. Nature of the data set: Inhibitory activity against Arabinose-5-phosphate isomerase; Unstable.
In data set [11] the target is arabinose 5-phosphate isomerase (Escherichia coli) (UniProt P45395). Kind of data set: Inhibitory activity against Arabinose-5-phosphate isomerase at a concentration of 3 mM; Not active.
arabinose 5-phosphate isomerase (Escherichia coli) (UniProt P45395), sequence (P45395 whole entry, looked up): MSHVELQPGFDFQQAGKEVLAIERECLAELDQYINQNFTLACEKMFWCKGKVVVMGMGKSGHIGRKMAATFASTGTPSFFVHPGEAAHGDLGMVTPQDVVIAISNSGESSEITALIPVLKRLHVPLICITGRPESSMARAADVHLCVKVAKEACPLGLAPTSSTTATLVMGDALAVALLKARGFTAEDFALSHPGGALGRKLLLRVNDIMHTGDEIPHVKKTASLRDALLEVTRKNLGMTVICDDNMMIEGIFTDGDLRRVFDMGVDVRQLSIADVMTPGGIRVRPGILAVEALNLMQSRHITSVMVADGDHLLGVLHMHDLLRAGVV
Data set [12] has as its system arabinose 5-phosphate isomerase (Escherichia coli). Nature of the data set: Inhibitory activity against Arabinose-5-phosphate isomerase at a concentration of 5 mM; NA = not active at 5.
Compound in data set [13]: O=P(O)(O)OC[C@H]1O[C@@H](O)[C@@H](O)[C@@H]1O
Kind of data set: Inhibitory activity against Arabinose-5-phosphate isomerase. The conditions noted are these: Escherichia coli B.

As to `O=P(O)(O)OCC(O)C(O)C(O)C(O)CO` (stereo not given), the inhibition entry in data set [1] and in [2] was “inactive” each time. With `O=P(O)(O)OCC1OC(O)C(F)C1O` (stereo not given), the inhibition entry in [3] was “inactive”. As for `O=P(O)(O)OCC1OC(O)C(O)C1OCc1ccccc1` (stereo not given), in data set [1], the inhibition result is “inactive”. As for `O=[N+]([O-])OC[C@H]1O[C@H](O)[C@@H](O)[C@@H]1O`, the “I 50” value in data set [4] is on record as “Interfered”. Turning to `O=C(O)C(=O)OC[C@H]1OC(=O)[C@H](O)[C@@H]1O`, the inhibition entry in [5] is “inactive”. In [6], `O=C1O[C@H](CCl)[C@@H](O)[C@H]1O` came in with an inhibition of 12%.

Regarding `NS(=O)(=O)OC[C@H]1OC(=O)[C@H](O)[C@@H]1O`, in data set [7], the inhibition result was “inactive”. Turning to `O=P(O)(O)OCC1OC(O)CC1O` (stereo not given), in data set [8], the inhibition entry is “inactive”.

In the case of `O=P(O)(O)OCC(O)C(O)CCO` (stereo not given), the inhibition entry in data set [9] was “inactive”.

For the molecule `CC(=O)CC(=O)OC[C@H]1O[C@H](O)[C@@H](O)[C@@H]1O`, the “I 50” value in data set [10] is reported as “Unstable”.

For the molecule `COC1C(COP(=O)(O)O)OC(O)C1O` (stereo not given), the inhibition result in data set [11] is “inactive”. As to `C[C@H]1OC(O)[C@H](O)[C@H]1O` (stereo not given in full), the inhibition result in data set [12] was “inactive”.

In the case of `O=C1O[C@H](CO)[C@@H](O)[C@H]1O`, in [1], the inhibition entry is “inactive”.

B1: Arabinose 5-phosphate isomerase KdsD (Salmonella typhimurium (strain LT2 / SGSC1412 / ATCC 700720)), Q8ZLS1 (protein)
chain: T1 sequence (Q8ZLS1 whole entry)
Take B1: the Km in data set [13] amounted to 200 µM.
